# Measurements gathered from unrelated publications.
# Protocols differ between the studies behind these lines.
# Target: MAP kinase-activated protein kinase 5 (MAPKAPK5, Homo sapiens, UniProt Q8IW41)
# One construct used (Q8IW41 1-473): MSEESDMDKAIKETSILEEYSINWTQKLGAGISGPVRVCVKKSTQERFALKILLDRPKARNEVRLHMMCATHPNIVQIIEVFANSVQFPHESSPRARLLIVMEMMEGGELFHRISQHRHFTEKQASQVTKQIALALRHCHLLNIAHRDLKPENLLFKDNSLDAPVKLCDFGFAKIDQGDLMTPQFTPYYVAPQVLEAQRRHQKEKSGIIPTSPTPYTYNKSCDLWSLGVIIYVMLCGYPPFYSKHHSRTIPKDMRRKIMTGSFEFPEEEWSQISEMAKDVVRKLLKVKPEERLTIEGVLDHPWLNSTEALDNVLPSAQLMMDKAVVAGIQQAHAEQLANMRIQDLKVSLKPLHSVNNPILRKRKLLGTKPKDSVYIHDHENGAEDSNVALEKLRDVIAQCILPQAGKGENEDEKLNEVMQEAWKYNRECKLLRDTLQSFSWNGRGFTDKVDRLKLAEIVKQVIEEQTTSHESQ
SMILES,assay,setting,remaining binding
Cn1cc(Cl)c2c(Oc3c(F)cc(Nc4cc(Cl)nc(N)n4)cc3F)ccnc21,"cell-free assay, competition with immobilised ligand",0.1 µM,100%
O=C(Nc1c[nH]nc1C(=O)NC1CCNCC1)c1cc(F)cc(F)c1,"binding, competition with immobilised ligand",1 µM,94%
CCN1CCN(Cc2ccc(C(=O)Nc3ccc(C)c(Oc4ccc5c(c4)CC(=O)N5)c3)cc2C(F)(F)F)CC1,"binding, competition with immobilised ligand",1 µM,100%
CC1CCCN1c1nccc(-c2cnn3ncccc23)n1 (stereo not shown),binding,1 µM,100%
c1cncc(-c2cccc(Nc3nccc(NC4CCCCC4)n3)c2)c1,"binding, competition with immobilised ligand",10 µM,100%
CN(C)CC#Cc1ccc(OCCCc2sc(N3CCc4cccc(C(=O)Nc5nc6ccccc6s5)c4C3)nc2C(=O)O)c(F)c1,"cell-free assay, competition with immobilised ligand",1 µM,99%
CN(c1nccc(-c2cnn3ncccc23)n1)C1CC1,binding,1 µM,99%
FC(F)(F)Oc1cccc(-c2cnc3ccc(-c4ccncc4)nn23)c1,"cell-free assay, competition with immobilised ligand",5 µM,71%
CN(C(=O)c1ccccc1)c1cc(N(C)c2ccc3c(c2)CCc2ccc(C(=O)NCCN4CCOCC4)cc2C3=O)ccc1F,"cell-free assay, competition with immobilised ligand",1 µM,100%
C[C@@H]1CCN(c2nccc(-c3cnn4ncccc34)n2)C1,binding,1 µM,69%
COc1cnc(Nc2cccc(S(N)(=O)=O)c2)nc1N1CCN(c2ccccc2)CC1,"binding, competition with immobilised ligand",1 µM,96%
CSc1cccnc1N1CCN(Cc2nc3ccccc3[nH]2)CC1,"cell-free assay, competition with immobilised ligand",1 µM,84%
O=C(c1ccc(Nc2ncc(Cl)c(-c3ccc(Cl)s3)n2)cc1)N1CCC(N2CCCC2)CC1,"binding, competition with immobilised ligand",1 µM,100%
CN(C)c1nccc(-c2cnc3ncccn23)n1,binding,1 µM,93%
COc1ncc2cc3ccccc3nc2c1C#N,"cell-free assay, competition with immobilised ligand",5 µM,83%
C[C@H](c1ccnc(Nc2nc3ccc(-c4cc(N(C)C)ncn4)cc3[nH]2)c1)N1CCN(C(=O)CC(F)(F)F)CC1,"cell-free assay, competition with immobilised ligand",0.1 µM,86%
CN(C)c1ncc(F)c(-c2cnn3ncccc23)n1,binding,1 µM,74%
O=C(c1ccc(Nc2ncc(Cl)c(-c3cc4ccccc4s3)n2)cc1)N1CCC(N2CCCC2)CC1,"binding, competition with immobilised ligand",1 µM,80%
O=S(=O)(NC1CCC(c2cc(F)ccc2F)(S(=O)(=O)c2ccc(Cl)cc2)CC1)C(F)(F)F (stereo not shown),"cell-free assay, competition with immobilised ligand",1 µM,93%
